How the values were obtained:
Format in all cases: cell-based
[1] = molecular target: T1, RNA polymerase II (Mus musculus) (UniProt P08775+Q8CFI7+P97760+A0A3Q4L2S8+Q80UW8+P61219+P62488+Q923G2+P60898+O08740+Q63871+P62876); assay: Inhibition of RNA polymerase II in mouse B16-F1 migrating cells assessed as fold change in Galk1-RNA stability at 0.1 mM measured by ChIP-seq analysis relative to control cells
[2] = molecular target: T1, RNA polymerase II (Mus musculus); assay: Inhibition of RNA polymerase II in mouse B16-F1 migrating cells assessed as fold change in Kif18a-RNA stability at 0.1 mM measured by ChIP-seq analysis relative to control cells
[3] = molecular target: T1, RNA polymerase II (Mus musculus); assay: Inhibition of RNA polymerase II in mouse B16-F1 migrating cells assessed as fold change in Shprh-RNA stability at 0.1 mM measured by […] analysis relative to control cells
[4] = molecular target: T1, RNA polymerase II (Mus musculus); assay: Inhibition of RNA polymerase II in mouse B16-F1 migrating cells assessed as fold change in Agps-RNA stability at 0.1 mM measured by […] analysis relative to control cells
[5] = molecular target: Histone-lysine N-methyltransferase EZH2 (Mus musculus) (UniProt Q61188); assay: Inhibition of EZH2 in mouse B16-F1 migrating cells assessed as fold change in H3K27me3-buffered regulated Fam60a-mRNA expression at 3 uM measured by […] analysis relative to control cells
Histone-lysine N-methyltransferase EZH2 (Mus musculus), sequence (Q61188 whole entry): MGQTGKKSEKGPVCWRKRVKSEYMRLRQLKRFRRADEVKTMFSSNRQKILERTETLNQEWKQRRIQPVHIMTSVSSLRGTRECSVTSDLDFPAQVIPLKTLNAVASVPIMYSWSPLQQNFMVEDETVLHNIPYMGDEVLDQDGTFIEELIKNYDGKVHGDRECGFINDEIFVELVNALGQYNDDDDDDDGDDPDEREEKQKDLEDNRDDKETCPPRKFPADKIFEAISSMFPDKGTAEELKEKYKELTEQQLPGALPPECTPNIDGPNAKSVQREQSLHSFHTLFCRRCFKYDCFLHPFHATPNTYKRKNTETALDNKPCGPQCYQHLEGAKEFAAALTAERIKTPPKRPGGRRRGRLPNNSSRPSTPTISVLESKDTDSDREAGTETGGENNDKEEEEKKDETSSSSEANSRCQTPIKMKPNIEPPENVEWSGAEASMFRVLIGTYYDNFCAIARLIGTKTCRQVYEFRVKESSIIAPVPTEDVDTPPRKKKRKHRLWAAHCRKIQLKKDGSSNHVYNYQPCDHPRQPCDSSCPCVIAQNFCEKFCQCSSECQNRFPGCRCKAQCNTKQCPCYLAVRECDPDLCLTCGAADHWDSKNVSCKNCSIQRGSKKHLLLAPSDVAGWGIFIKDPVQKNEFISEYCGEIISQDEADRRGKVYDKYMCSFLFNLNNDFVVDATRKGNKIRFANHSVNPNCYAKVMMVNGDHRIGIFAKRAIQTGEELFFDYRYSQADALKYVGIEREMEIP
In short: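 Confluent B16-F1 cells on fibronectin-coated plates, cultured at 37 °C and 7% CO2, were scratched at multiple sites to induce migration. They were then held 3 h in growth medium containing 3 µM GSK343, with the inhibitor added 3 h before lysis. Unscratched cells served as controls. Poly A mRNA was analysed by RNA-seq (n=3 GSK343, n=5 controls). Linear models removed batch effects, and buffered genes were those altered only under GSK343 (FDR <0.05, fold change >1.3).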

[6] = molecular target: Histone-lysine N-methyltransferase EZH2 (Mus musculus) (UniProt Q61188); assay: Inhibition of EZH2 in mouse B16-F1 migrating cells assessed as fold change in H3K27me3-buffered regulated Stk10-mRNA expression at 3 uM measured by ChIP-seq analysis relative to control cells
In short: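 Confluent B16-F1 cells on fibronectin-coated plates were scratched at multiple sites, washed once with DMEM and left to migrate 3 h in growth medium (37 °C, 7% CO2); unscratched cells served as control. GSK343 (3 µM) was added 3 h before lysis. Poly A mRNA was sequenced (RNA-seq), with 5 replicates for untreated and 3 for treated cells. Differential expression was called by linear model with batch correction, at FDR <0.05 and fold change ≥1.3.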

`OC[C@H]1O[C@@H](n2cnc3cc(Cl)c(Cl)cc32)[C@H](O)[C@@H]1O` gave a log2FC [1] of 0.67, a log2FC [2] of -1.13 and a log2FC [3] of -0.62. For the same molecule, the log2FC [4] was -0.58.
With `CCCc1cc(C)[nH]c(=O)c1CNC(=O)c1cc(-c2ccnc(N3CCN(C)CC3)c2)cc2c1cnn2C(C)C` the log2FC [5] was -0.61 and the log2FC [6] was -0.44.
